Data from ChEMBL document CHEMBL1138475, “Conformationally constrained fatty acid ethanolamides as cannabinoid and vanilloid receptor probes” (J Med Chem, 2009).

Legend:
[1] = biological target: Cannabinoid receptor 2 (Homo sapiens, UniProt P34972); assay: Displacement of [3H]CP-55940 from human recombinant CB2 receptor expressed in HEK293 cell membrane; type: cell membranes
[2] = biological target: T1, Transient receptor potential cation channel subfamily V member 1 (Homo sapiens, UniProt Q8NER1); assay: Agonist activity at human recombinant TRPV1 expressed in HEK293 cells assessed as increase in intracellular calcium level; type: functional, cell-based
Summary of the method: (§1)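 Stably transfected HEK-293 cells loaded 1 h at 25 °C with 4 µM Fluo-4 AM, washed, resuspended in Tyrode's buffer pH 7.4. Efficacy relative to 4 µM ionomycin. EC50 is the concentration giving half-maximal [Ca2+]i rise, by sigmoidal fit. At least triplicate.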

[3] = biological target: Cannabinoid receptor 1 (Mus musculus, UniProt P47746); assay: Agonist activity at CB1 receptor expressed in mouse brain membrane by [35S]GTPgammaS binding assay; type: functional, cell membranes
Summary of the method: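 Mouse brain membranes (10 µg/mL) preincubated 30 min at 30 °C with adenosine deaminase 0.5 U/mL, in Tris buffer with MgCl2, EDTA, NaCl, DTT, 0.1% BSA, 0.1 nM [35S]GTPγS, 30 µM GDP; compounds 60 min at 30 °C. Nonspecific with 30 µM GTPγS. Filtration, scintillation counting. 0.1% DMSO vehicle. Basal subtracted; EC50 and Emax by sigmoid nonlinear regression.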

[4] = biological target: T1, Transient receptor potential cation channel subfamily V member 1; assay: Agonist activity at human recombinant TRPV1 expressed in HEK293 cells assessed as increase in intracellular calcium level relative to ionomycin; type: functional, cell-based
Summary of the method: as §1, with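 “7.4. Fluorescence (ex 488/em 516 nm) read at 25 °C with stirring, before and after compound at various concentrations.” for “7.4.”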

[5] = biological target: Cannabinoid receptor 1 (Homo sapiens, UniProt P21554); assay: Displacement of [3H]CP-55940 from human recombinant CB1 receptor expressed in HEK293 cell membrane; type: cell membranes
Cannabinoid receptor 1 (Homo sapiens, UniProt P21554), sequence (P21554 whole entry): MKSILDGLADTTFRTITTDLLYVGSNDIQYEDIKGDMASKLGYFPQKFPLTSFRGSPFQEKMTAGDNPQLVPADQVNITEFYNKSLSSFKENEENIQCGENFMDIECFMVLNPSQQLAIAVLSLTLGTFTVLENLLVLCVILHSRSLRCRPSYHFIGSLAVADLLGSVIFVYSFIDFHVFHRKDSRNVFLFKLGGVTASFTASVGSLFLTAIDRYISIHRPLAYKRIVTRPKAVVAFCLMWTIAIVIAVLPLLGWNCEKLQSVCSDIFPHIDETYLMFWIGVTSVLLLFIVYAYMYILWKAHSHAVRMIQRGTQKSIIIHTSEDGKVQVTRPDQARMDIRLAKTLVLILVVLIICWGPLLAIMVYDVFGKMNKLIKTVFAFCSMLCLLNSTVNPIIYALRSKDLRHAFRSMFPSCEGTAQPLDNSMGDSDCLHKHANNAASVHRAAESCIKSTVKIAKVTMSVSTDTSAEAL

Cannabinoid receptor 2, sequence (P34972 whole entry): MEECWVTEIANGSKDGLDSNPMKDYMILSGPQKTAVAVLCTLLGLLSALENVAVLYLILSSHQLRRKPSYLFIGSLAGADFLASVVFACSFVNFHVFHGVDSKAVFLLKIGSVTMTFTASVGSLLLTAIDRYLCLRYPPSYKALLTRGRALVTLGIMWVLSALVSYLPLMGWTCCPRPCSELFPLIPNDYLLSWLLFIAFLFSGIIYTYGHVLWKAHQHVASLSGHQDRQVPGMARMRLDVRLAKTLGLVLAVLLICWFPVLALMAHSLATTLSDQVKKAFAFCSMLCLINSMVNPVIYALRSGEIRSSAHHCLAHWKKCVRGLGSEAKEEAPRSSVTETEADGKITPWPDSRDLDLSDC
T1 sequence (Q8NER1 whole entry): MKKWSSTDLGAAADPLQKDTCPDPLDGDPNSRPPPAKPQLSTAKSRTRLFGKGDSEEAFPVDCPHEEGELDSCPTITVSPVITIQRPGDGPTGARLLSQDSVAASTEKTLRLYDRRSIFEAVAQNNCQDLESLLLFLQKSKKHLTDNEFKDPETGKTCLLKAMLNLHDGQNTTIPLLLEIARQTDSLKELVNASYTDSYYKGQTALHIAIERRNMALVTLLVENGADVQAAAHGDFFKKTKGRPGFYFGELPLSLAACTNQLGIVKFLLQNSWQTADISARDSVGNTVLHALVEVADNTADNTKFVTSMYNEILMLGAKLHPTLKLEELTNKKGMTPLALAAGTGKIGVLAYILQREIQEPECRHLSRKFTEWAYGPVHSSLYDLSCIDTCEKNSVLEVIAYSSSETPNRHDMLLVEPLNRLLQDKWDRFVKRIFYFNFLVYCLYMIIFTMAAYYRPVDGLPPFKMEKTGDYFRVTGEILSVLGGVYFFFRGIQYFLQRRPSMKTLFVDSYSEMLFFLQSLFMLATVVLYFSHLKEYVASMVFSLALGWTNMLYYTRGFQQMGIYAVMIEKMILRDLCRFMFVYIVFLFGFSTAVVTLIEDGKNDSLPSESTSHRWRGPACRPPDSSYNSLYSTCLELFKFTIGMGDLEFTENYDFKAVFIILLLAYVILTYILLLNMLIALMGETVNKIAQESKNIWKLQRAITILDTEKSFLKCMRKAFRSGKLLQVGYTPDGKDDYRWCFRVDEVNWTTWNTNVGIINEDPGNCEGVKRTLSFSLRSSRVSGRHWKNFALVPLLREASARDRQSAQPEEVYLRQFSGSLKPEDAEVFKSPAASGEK
Cannabinoid receptor 1 (Mus musculus, UniProt P47746), sequence (P47746 whole entry): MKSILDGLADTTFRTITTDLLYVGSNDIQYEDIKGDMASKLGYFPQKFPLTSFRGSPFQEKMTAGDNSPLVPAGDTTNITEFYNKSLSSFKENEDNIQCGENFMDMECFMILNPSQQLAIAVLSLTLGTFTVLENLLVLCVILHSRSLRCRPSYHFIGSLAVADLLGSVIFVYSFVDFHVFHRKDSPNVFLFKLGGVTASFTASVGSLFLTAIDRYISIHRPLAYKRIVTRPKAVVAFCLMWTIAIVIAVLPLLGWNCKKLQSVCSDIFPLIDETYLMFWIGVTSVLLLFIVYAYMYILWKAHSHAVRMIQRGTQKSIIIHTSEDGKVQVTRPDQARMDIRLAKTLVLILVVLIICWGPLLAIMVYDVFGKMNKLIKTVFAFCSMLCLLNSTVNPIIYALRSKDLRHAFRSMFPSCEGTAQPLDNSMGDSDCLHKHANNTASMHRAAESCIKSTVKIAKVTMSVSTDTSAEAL

SMILES | Ki [1] [nM] | EC50 [2] [nM] | EC50 [3] [nM] | Emax [4] [%] | Ki [5] [nM]
CCCCCCCC/C=C\CCCCCCCC(=O)N[C@@H]1C[C@@H]1O [listing 1 of 2 here] | 2040 | 150 | – | – | –
CCCCCCCC/C=C\CCCCCCCC(=O)N[C@@H]1C[C@H]1O [listing 1 of 2 here] | 4410 | 13 | – | – | –
CCCCC/C=C\C/C=C\C/C=C\C/C=C\CCCC(=O)N[C@@H]1C[C@@H]1O [listing 1 of 2 here] | 200 | 610 | – | – | –
CCCCC/C=C\C/C=C\C/C=C\C/C=C\CCCC(=O)N[C@@H]1C[C@H]1O [listing 1 of 2 here] | 190 | 23 | 780 | – | –
CCCCC/C=C\C/C=C\C/C=C\C/C=C\CCCC(=O)N[C@H]1C[C@H]1O | 190 | 2400 | – | 65.8 | –
CCCCC/C=C\C/C=C\C/C=C\C/C=C\CCCC(=O)N[C@H]1C[C@@H]1O | 290 | 47 | 2550 | 75.7 | –
CCCCC/C=C\C/C=C\C/C=C\C/C=C\CCCC(=O)N[C@@H]1C[C@@H]1O [listing 2 of 2 here] | – | – | – | 76.5 | –
CCCCC/C=C\C/C=C\C/C=C\C/C=C\CCCC(=O)N[C@@H]1C[C@H]1O [listing 2 of 2 here] | – | – | – | 80.3 | –
CCCCCCCC/C=C\CCCCCCCC(=O)N[C@@H]1C[C@@H]1O [listing 2 of 2 here] | – | – | – | 62.5 | –
CCCCCCCC/C=C\CCCCCCCC(=O)N[C@@H]1C[C@H]1O [listing 2 of 2 here] | – | – | – | 72.5 | –
CCCCCCCC/C=C\CCCCCCCC(=O)N[C@@H]1C[C@@H]1O (racemic) | 340 | 3700 | – | – | –
CCCCCCCC/C=C\CCCCCCCC(=O)N[C@@H]1C[C@H]1O (racemic) | 380 | 60 | – | – | –
CCCCC/C=C\C/C=C\C/C=C\C/C=C\CCCC(=O)N[C@@H]1C[C@@H]1O (racemic) | 150 | 1900 | – | – | –
CCCCC/C=C\C/C=C\C/C=C\C/C=C\CCCC(=O)N[C@@H]1C[C@H]1O (racemic) | 240 | 50 | – | – | –
CCCCCCCCCCCCCCCC(=O)N[C@@H]1C[C@@H]1O (racemic) | > 10000 | 26400 | – | – | > 10000
CCCCCCCCCCCCCCCC(=O)N[C@@H]1C[C@H]1O (racemic) | > 10000 | 40 | – | – | > 10000
CCCCC/C=C\C/C=C\C/C=C\C/C=C\CCCC(=O)NCCO [ANANDAMIDE] | – | 200 | – | – | –
COc1cc(CNC(=O)CCCC/C=C/C(C)C)ccc1O [CAPSAICIN] | > 10000 | – | – | – | –
CCCCCCC(C)(C)c1ccc([C@@H]2C[C@H](O)CC[C@H]2CCCO)c(O)c1 [CP-55940] | – | 10 | – | 83 | –
CCCCCCCC/C=C\CCCCCCCC(=O)NCCO [OLEOYLETHANOLAMIDE] | > 10000 | 3650 | – | – | –
CCCCCCCCCCCCCCCC(=O)NCCO [PALMIDROL] | > 5000 | > 10000 | – | – | > 5000
